pIC50: −log10 of the molar value. Calls of active or inactive are those of the source. The rule behind the calls is not given here.
Key:
[1] = target: Human immunodeficiency virus type 1 integrase (Human immunodeficiency virus 1) (UniProt Q7ZJM1); test: Inhibition of GST-tagged HIV1 integrase and C-terminal His6-tagged HIV1 integrase dimerization at 100 uM after 3 hrs by AlphaScreen-based dimerization assay
Outline: (§1)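 AlphaScreen proximity assay. GST-tagged HIV-1 IN is mixed with His6-tagged IN and incubated so monomers exchange between pre-existing dimers, giving a steady-state mix of homo- and GST/His6 heterodimers. Photon counts are normalized to DMSO and blank controls and expressed as normalized signal (%). Dose–response curves give the IC50, and single-concentration tests give percent inhibition.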

[2] = target: T1, Human immunodeficiency virus type 1 integrase (Human immunodeficiency virus 1, UniProt Q7ZJM1); test: Inhibition of GST-tagged HIV1 integrase and C-terminal His6-tagged HIV1 integrase dimerization after 3 hrs by AlphaScreen-based dimerization assay; outline: as §1
T1 sequence (Q7ZJM1 whole entry): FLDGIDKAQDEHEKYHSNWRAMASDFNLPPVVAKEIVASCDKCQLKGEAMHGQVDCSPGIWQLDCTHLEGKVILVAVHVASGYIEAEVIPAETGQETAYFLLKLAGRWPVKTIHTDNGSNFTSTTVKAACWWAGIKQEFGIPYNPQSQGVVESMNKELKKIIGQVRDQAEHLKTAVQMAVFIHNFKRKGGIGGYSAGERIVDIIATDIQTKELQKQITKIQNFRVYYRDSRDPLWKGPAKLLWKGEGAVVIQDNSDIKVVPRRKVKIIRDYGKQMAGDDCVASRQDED

[3] = target: T1, Human immunodeficiency virus type 1 integrase; test: Inhibition of HIV1 integrase using oligodeoxynucleotide as substrate after 1 hr by ELISA

Sequence of Human immunodeficiency virus type 1 integrase (Human immunodeficiency virus 1) (Q7ZJM1 as listed by the source): as the sequence (Q7ZJM1 whole entry) above

Row | inhibition [1] | pIC50 [2] | pIC50 [3] | Structure (SMILES)
1 | 30% |  |  | O=C(N/N=C/c1ccc(Sc2ccccn2)o1)c1cc2ccccc2cc1O
2 | 14% |  |  | CC(CCc1ccccc1)NC(=O)c1ccc(NC(=O)C2COc3ccccc3O2)cc1 (stereo not drawn)
3 | 49% |  |  | O=C(CNc1ccc2ccccc2c1)N/N=C/c1ccc(-c2ccc(Cl)cc2)o1
4 | 73% |  |  | COc1ccc(OC)c2[nH]c(C(=O)NCCC(=O)NCCc3c[nH]c4ccccc34)cc12
5 | 50% | 3.89 |  | COc1ccc(CNC(=O)C/C(C)=N/NC(=O)c2cc3ccccc3cc2O)cc1
6 | 50% |  |  | COc1cccc2[nH]c(C(=O)NCCCC(=O)Nc3ccc4c(c3)OCCO4)cc12
7 | inactive |  |  | COc1cccc2[nH]c(C(=O)NCCC(=O)Nc3nc4ccccc4s3)cc12
8 | 13% |  |  | Cc1ccc(C(=O)CCC(=O)Nc2nc3c(s2)CCc2c-3cnn2C)cc1C
9 | inactive |  |  | O=C(Nc1cccc(-c2cnc3ccccc3n2)c1)c1cc2ccccc2cc1O
10 | 49% |  |  | O=C(N/N=C/c1ccc(-c2ccc(Cl)cc2Cl)o1)c1cc2ccccc2cc1O
11 | inactive |  |  | O=C(NCCNC(=O)c1nc2ccccc2c(=O)[nH]1)c1ccc2ccccc2n1
12 | inactive |  |  | O=C(NCCNC(=O)c1cc2ccccc2cc1O)c1cc2ccccc2cc1O
13 | 23% |  |  | CCc1ccc(O)c(NC(=S)NC(=O)COc2cc(C)c(Cl)c(C)c2)c1
14 | 58% |  |  | COc1ccc(OC)c2[nH]c(C(=O)NCCCC(=O)Nc3ccc4c(c3)OCCO4)cc12
15 | inactive |  |  | Cc1cc(C)cc(OCC(=O)NNC(=O)c2ccc3ccccc3c2O)c1
16 | inactive |  |  | C/C(CC(=O)Nc1ccc(Cl)c(Cl)c1)=N\NC(=O)c1cc2ccccc2cc1O
17 | 83% | 4.42 | 4.10 | COc1ccc(CCNC(=O)C/C(C)=N/NC(=O)c2cc3ccccc3cc2O)cc1OC
18 | inactive |  |  | O=C(NCCNC(=O)c1cc2ccccc2o1)c1nc2ccccc2c(=O)[nH]1
19 | inactive |  |  | COc1ccc(/C=C/C(=O)Nc2ncc(Cc3cccc(C)c3)s2)cc1
20 | 54% |  |  | C/C(CC(=O)Nc1ccc(OCc2ccccc2)cc1)=N\NC(=O)c1cc2ccccc2cc1O
21 | inactive |  |  | Cc1ccc(C2(O)CCN(CCNC(=O)Cc3cccc(C)c3)CC2)cc1
22 | inactive |  |  | COc1ccc(C(=O)N/N=C(\C)CC(=O)NCc2ccccc2)cc1OC
23 | 32% |  |  | COc1cccc(-c2nc(C)c(C(=O)Nc3cc(C)ccc3O)s2)c1
24 | inactive |  |  | C[C@H](Oc1ccc2c(c1)CCC2)C(=O)NNC(=O)Nc1cccc([N+](=O)[O-])c1
25 | inactive |  |  | CCn1c2ccccc2c2cc(NC(=O)/C=C(\C)NNC(=O)Cc3cccc4ccccc34)ccc21
